{"source": "ChEMBL document CHEMBL4680077", "about": "“Differentiation of skeletal osteogenic progenitor cells to osteoblasts with 3,4-diarylbenzopyran based amide derivatives: Novel osteogenic agents” (Eur J Med Chem, 2016)", "key": {"[1]": {"experiment": "Acute toxicity in Swiss albino mouse assessed as tissue protein level at 50 mg/kg, po measured after 7 days (reference value: 0.029 +/- 0.004 mg/ml)", "assay_type": "organism-based", "conditions": "in vivo, 168 h, time 7 day"}, "[2]": {"experiment": "Acute toxicity in Swiss albino mouse assessed as absolute liver weight at 50 mg/kg, po measured after 7 days (reference value: 1.11 +/- 0.04 g)", "assay_type": "organism-based", "conditions": "in vivo, 168 h, time 7 day"}, "[3]": {"experiment": "Acute toxicity in Swiss albino mouse assessed as creatinine level at 300 mg/kg, po measured after 7 days (reference value: 0.97 +/- 0.07 mg/dL)", "assay_type": "organism-based", "conditions": "in vivo, 168 h, time 7 day"}, "[4]": {"experiment": "Acute toxicity in Swiss albino mouse assessed as creatinine level at 50 mg/kg, po measured after 7 days (reference value: 0.97 +/- 0.07 mg/dL)", "assay_type": "organism-based", "conditions": "in vivo, 168 h, time 7 day"}, "[5]": {"experiment": "Acute toxicity in Swiss albino mouse assessed as body weight at 5 mg/kg, po observed on day 1 (reference value: 20.38 +/- 0.24 g)", "assay_type": "organism-based", "conditions": "in vivo, 24 h, time 1 day"}, "[6]": {"experiment": "Acute toxicity in Swiss albino mouse assessed as mortality at 5 to 1000 mg/kg, po measured after 7 days", "assay_type": "organism-based", "conditions": "in vivo, 168 h, dose 5-1000 mg/kg, time 7 day", "in_short": "(§1)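 Acute oral toxicity per OECD guidelines 420, 423 and 425. Swiss albino mice received a single oral dose at 5, 50, 300 or 1000 mg kg1 body weight, with vehicle controls. Animals were watched for morbidity, mortality and observational changes over 7 days. Tail-vein blood was then taken for hematology and serum biochemistry. Organs were inspected at sacrifice. n = 6 per group.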"}, "[7]": {"experiment": "Acute toxicity in Swiss albino mouse assessed as haemoglobin level at 5 mg/kg, po measured after 7 days (reference value: 10.86 +/- 0.87 g/dL)", "assay_type": "organism-based", "conditions": "in vivo, 168 h, time 7 day"}, "[8]": {"experiment": "Acute toxicity in Swiss albino mouse assessed as absolute lung weight at 300 mg/kg, po measured after 7 days (reference value: 0.16 +/- 0.01 g)", "assay_type": "organism-based", "conditions": "in vivo, 168 h, time 7 day"}, "[9]": {"experiment": "Oral bioavailability in Sprague-Dawley rat at 1 mg/kg measured upto 24 hrs by LC-MS/MS analysis", "assay_type": "ADME, organism-based", "conditions": "in vivo", "in_short": "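Oral (1 mg kg-1, 0.25% CMC) and i.v. (1 mg kg-1 bolus) groups of female SD rats, n = 4 each, sampled to 24 h and assayed by plasma LC-MS/MS. AUC0-∞ = AUC0-t + Clast/kel. %F = (AUC oral × dose i.v.)/(AUC i.v. × dose oral) × 100.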"}, "[10]": {"experiment": "Acute toxicity in Swiss albino mouse assessed as ALKP level at 1000 mg/kg, po measured after 7 days (reference value: 379.25 +/- 27.08 U/L)", "assay_type": "organism-based", "conditions": "in vivo, 168 h, time 7 day"}, "[11]": {"experiment": "Acute toxicity in Swiss albino mouse assessed as absolute brain weight at 1000 mg/kg, po measured after 7 days (reference value: 0.37 +/- 0.02 g)", "assay_type": "organism-based", "conditions": "in vivo, 168 h, time 7 day"}, "[12]": {"experiment": "Acute toxicity in Swiss albino mouse assessed as absolute uterus weight at 50 mg/kg, po measured after 7 days (reference value: 0.27+/- 0.07 g)", "assay_type": "organism-based", "conditions": "in vivo, 168 h, time 7 day"}, "[13]": {"experiment": "Acute toxicity in Swiss albino mouse assessed as morbidity at 5 to 1000 mg/kg, po measured after 7 days", "assay_type": "organism-based", "conditions": "in vivo, 168 h, dose 5-1000 mg/kg, time 7 day", "in_short": "as §1"}, "[14]": {"experiment": "Acute toxicity in Swiss albino mouse assessed as absolute uterus weight at 5 mg/kg, po measured after 7 days (reference value: 0.27+/- 0.07 g)", "assay_type": "organism-based", "conditions": "in vivo, 168 h, time 7 day"}, "[15]": {"experiment": "Acute toxicity in Swiss albino mouse assessed as lymphocyte count at 300 mg/kg, po measured after 7 days (reference value: 37.97 +/- 1.80 %)", "assay_type": "organism-based", "conditions": "in vivo, 168 h, time 7 day"}, "[16]": {"experiment": "Acute toxicity in Swiss albino mouse assessed as albumin level at 50 mg/kg, po measured after 7 days (reference value: 3.24 +/- 0.30 g/dL)", "assay_type": "organism-based", "conditions": "in vivo, 168 h, time 7 day"}, "[17]": {"experiment": "Acute toxicity in Swiss albino mouse assessed as relative ovary weight at 50 mg/kg, po measured after 7 days (reference value: 0.07 +/- 0.02 %)", "assay_type": "organism-based", "conditions": "in vivo, 168 h, time 7 day"}, "[18]": {"experiment": "Acute toxicity in Swiss albino mouse assessed as absolute heart weight at 50 mg/kg, po measured after 7 days (reference value: 0.12 g)", "assay_type": "organism-based", "conditions": "in vivo, 168 h, time 7 day"}, "Calvarial osteoblast": {"tested_on": "Calvarial osteoblast", "experiment": "Induction of osteoblast differentiation in mouse calvarial osteoblast assessed as increase in ERbeta expression at 1 pM incubated for 48 hrs by Western blot analysis", "assay_type": "functional, cell-based", "in_short": "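Calvarial osteoblasts at 60–70% confluence were treated ± compound for 48 h, with 100 pM E2 as positive control. Lysates (30 µg protein) were resolved on 10% SDS-PAGE, transferred to PVDF and probed for ER-α and ER-β with HRP secondaries and ECL detection. Bands were quantified by densitometry normalized to β-actin.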"}, "[19]": {"experiment": "Acute toxicity in Swiss albino mouse assessed as absolute spleen weight at 5 mg/kg, po measured after 7 days (reference value: 0.17 +/- 0.03 g)", "assay_type": "organism-based", "conditions": "in vivo, 168 h, time 7 day"}, "Mus musculus": {"tested_on": "Mus musculus", "experiment": "In vivo osteogenic activity in ovariectomized BALB/c mouse assessed as decrease in serum OCN at 1 to 10 mg/kg, po via gavage administered for 30 days", "assay_type": "functional, organism-based", "conditions": "dose 1-10 mg/kg, time 30.0 day", "in_short": "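Eight-week-old female balb/c mice were ovariectomized and dosed once daily by oral gavage at 1 or 10 mg kg-1 in vehicle (gum acacia in water) for 30 days; sham and Ovx vehicle groups served as controls. Serum CTx and osteocalcin were assayed in duplicate. n = 10 per group; mean ± SEM.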"}}, "note": "Calls of active or inactive are those of the source. No cut-off for these calls is given here.", "data": [{"smiles": "CCCCN(C)C(=O)CCCCOc1ccc([C@H]2c3ccc(OC)cc3OC(C)(C)[C@@H]2c2ccccc2)cc1", "values": [{"measurement": "Activity", "setting": "[1]", "value": 0.036, "unit": "mg/mL"}, {"measurement": "Activity", "setting": "[2]", "value": 1.23, "unit": "g"}, {"measurement": "Activity", "setting": "[3]", "value": 0.97, "unit": "mg/dL"}, {"measurement": "Activity", "setting": "[4]", "value": 0.8, "unit": "mg/dL"}, {"measurement": "Activity", "setting": "[5]", "value": 20.65, "unit": "g"}, {"measurement": "Activity", "setting": "[6]", "value": "Non-Toxic"}, {"measurement": "Activity", "setting": "[7]", "value": 12.94, "unit": "g/dL"}, {"measurement": "Activity", "setting": "[8]", "value": 0.17, "unit": "g"}, {"measurement": "bioavailability", "setting": "[9]", "value": 13.2, "unit": "%"}, {"measurement": "Activity", "setting": "[10]", "value": 378.12, "unit": "U/L"}, {"measurement": "Activity", "setting": "[11]", "value": 0.33, "unit": "g"}, {"measurement": "Activity", "setting": "[12]", "value": 0.24, "unit": "g"}, {"measurement": "Activity", "setting": "[13]", "value": "Non-Toxic"}, {"measurement": "Activity", "setting": "[14]", "value": 0.3, "unit": "g"}, {"measurement": "Activity", "setting": "[15]", "value": 42.9, "unit": "%"}, {"measurement": "Activity", "setting": "[16]", "value": 2.77, "unit": "g/dL"}, {"measurement": "Activity", "setting": "[17]", "value": 0.33, "unit": "%"}, {"measurement": "Activity", "setting": "[18]", "value": 0.12, "unit": "g"}, {"measurement": "Activity", "setting": "Calvarial osteoblast", "value": "Active"}, {"measurement": "Activity", "setting": "[19]", "value": 0.11, "unit": "g"}, {"measurement": "Activity", "setting": "Mus musculus", "value": "Active"}]}]}
